Results reported in ChEMBL document CHEMBL5724801, “EUbOPEN Chemogenomics Library - Multiplex” (2024).
Several values for one entry are separate records, joined by “and”; a condition that tells them apart may be missing. Equal entries are not always repeated.

Test system: Fibroblast
Assay: Multiplex assay against human fibroblast
Format: toxicity, cell-based
Outline: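 With compound added, live cells were imaged on a CQ1 microscope at 37°C and 5% CO2; staining with Hoechst33342, BioTracker Green Microtubule Cytoskeleton Dye, MitoTracker Red and Annexin V Alexa Fluor 680 had been done at seeding. The CellPathfinder machine-learning gating scheme split cells into Hoechst high-intensity objects or normal cells, normal cells into healthy, pyknosed or fragmented nuclei, and pyknosed cells into mitotic or apoptotic. The tubulin, mitochondrial-mass and membrane-permeability phenotypes are per cents of healthy-nucleus cells.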

[1] = 12 h, 1 µM, compound concentration 1 uM
[2] = 12 h, 10 µM, compound concentration 10 uM
[3] = 24 h, 1 µM, compound concentration 1 uM
[4] = 24 h, 10 µM, compound concentration 10 uM
[5] = 48 h, 1 µM, compound concentration 1 uM
[6] = 48 h, 10 µM, compound concentration 10 uM

In the case of `CCN1CCN(Cc2ccc(Nc3ncc(F)c(-c4cc(F)c5nc(C)n(C(C)C)c5c4)n3)nc2)CC1.CS(=O)(=O)O`, the “Population Apoptotic (%)” value [1] is reported as 17.78% and 12.5%, the “Population Fragmented Nuclei (%)” value [1] is reported as 19.76% and 8.1% and the “Population Healthy Nuclei (%)” value [1] is reported as 53.29% and 72.47%. For the same compound, the “Population Hoechst High Intensity Objects (%)” value [1] was 0%, the “Population Mitochondria Different-Phenotype (%)” value [1] was 15.73% and 16.2% and the “Population Mitotic Cells (%)” value [1] was 82.22% and 87.5%. The “Population Normal (%)” value [1] was 100%, the “Population Pyknosed Nuclei (%)” value [1] was 26.95% and 19.43% and the “Population Tubulin-Different-Phenotype (%)” value [1] was 38.2% and 41.9%. For the same compound, the “Total Cell Count” value [1] was 167 and 247, the “Population Apoptotic (%)” value [2] was 22.89% and 30% and the “Population Fragmented Nuclei (%)” value [2] was 14.07% and 8.33%. The “Population Healthy Nuclei (%)” value [2] was 54.37% and 75%, the “Population Hoechst High Intensity Objects (%)” value [2] was 0% and the “Population Mitochondria Different-Phenotype (%)” value [2] was 15.38% and 7.78%. The “Population Mitotic Cells (%)” value [2] was 77.11% and 70%, the “Population Normal (%)” value [2] was 100% and the “Population Pyknosed Nuclei (%)” value [2] was 31.56% and 16.67%. The “Population Tubulin-Different-Phenotype (%)” value [2] was 68.53% and 62.59%, the “Total Cell Count” value [2] was 263 and 360 and the “Population Apoptotic (%)” value [3] was 25%. The “Population Fragmented Nuclei (%)” value [3] was 16.76% and 6.88%, the “Population Healthy Nuclei (%)” value [3] was 56.76% and the “Population Hoechst High Intensity Objects (%)” value [3] was 0%. For the same compound, the “Population Mitotic Cells (%)” value [3] was 89.8% and 75%, the “Population Normal (%)” value [3] was 100% and the “Population Pyknosed Nuclei (%)” value [3] was 26.49% and 11.59%. For the same compound, the “Population Tubulin-Different-Phenotype (%)” value [3] was 43.81% and 37.78%, the “Total Cell Count” value [3] was 185 and 276 and the “Population Apoptotic (%)” value [4] was 27.71% and 21.01%. The “Population Fragmented Nuclei (%)” value [4] was 11.19% and 3.61%, the “Population Healthy Nuclei (%)” value [4] was 58.84% and 63.13% and the “Population Hoechst High Intensity Objects (%)” value [4] was 0%. For the same compound, the “Population Mitochondria Different-Phenotype (%)” value [4] was 23.31% and 9.92%, the “Population Mitotic Cells (%)” value [4] was 72.29% and 78.99% and the “Population Normal (%)” value [4] was 100%. For the same compound, the “Population Pyknosed Nuclei (%)” value [4] was 29.96% and 33.25%, the “Population Tubulin-Different-Phenotype (%)” value [4] was 62.58% and 53.05% and the “Total Cell Count” value [4] was 277 and 415. For the same compound, the “Population Apoptotic (%)” value [5] was 23.08% and 25%, the “Population Fragmented Nuclei (%)” value [5] was 17.96% and 9.26% and the “Population Healthy Nuclei (%)” value [5] was 75.73% and 86.3%. For the same compound, the “Population Hoechst High Intensity Objects (%)” value [5] was 0%, the “Population Mitotic Cells (%)” value [5] was 76.92% and 75% and the “Population Normal (%)” value [5] was 100%. For the same compound, the “Population Pyknosed Nuclei (%)” value [5] was 6.31% and 4.44%, the “Population Tubulin-Different-Phenotype (%)” value [5] was 44.23% and 44.64% and the “Total Cell Count” value [5] was 206 and 270. For the same compound, the “Population Apoptotic (%)” value [6] was 38.62% and 20.77%, the “Population Fragmented Nuclei (%)” value [6] was 5.28% and 6.72% and the “Population Healthy Nuclei (%)” value [6] was 58.29% and 65.97%. For the same compound, the “Population Hoechst High Intensity Objects (%)” value [6] was 0%, the “Population Mitotic Cells (%)” value [6] was 61.38% and 79.23% and the “Population Normal (%)” value [6] was 100%. For the same compound, the “Population Pyknosed Nuclei (%)” value [6] was 36.43% and 27.31%, the “Population Tubulin-Different-Phenotype (%)” value [6] was 43.97% and 47.74% and the “Total Cell Count” value [6] was 398 and 670.
In the case of `COc1cc2ncnc(Nc3ccc(Oc4ccccc4)cc3C)c2cc1OC.Cl`, the “Population Apoptotic (%)” value [1] is reported as 11.11% and 23.33%, the “Population Fragmented Nuclei (%)” value [1] is reported as 12.3% and 7.85% and the “Population Healthy Nuclei (%)” value [1] is reported as 63.64% and 76.44%. The “Population Hoechst High Intensity Objects (%)” value [1] was 0%, the “Population Membrane Permeable-Phenotype (%)” value [1] was 5.04% and 3.42% and the “Population Mitochondria Different-Phenotype (%)” value [1] was 8.4% and 12.33%. The “Population Mitotic Cells (%)” value [1] was 88.89% and 76.67%, the “Population Normal (%)” value [1] was 100% and the “Population Pyknosed Nuclei (%)” value [1] was 24.06% and 15.71%. For the same compound, the “Population Tubulin-Different-Phenotype (%)” value [1] was 15.13% and 13.7%, the “Total Cell Count” value [1] was 187 and 191 and the “Population Apoptotic (%)” value [2] was 10.77% and 17.02%. The “Population Fragmented Nuclei (%)” value [2] was 14.61% and 11.16%, the “Population Healthy Nuclei (%)” value [2] was 48.88% and 68.67% and the “Population Hoechst High Intensity Objects (%)” value [2] was 0%. The “Population Membrane Permeable-Phenotype (%)” value [2] was 3.45% and 10.62%, the “Population Mitochondria Different-Phenotype (%)” value [2] was 29.89% and 25% and the “Population Mitotic Cells (%)” value [2] was 89.23% and 82.98%. For the same compound, the “Population Normal (%)” value [2] was 100%, the “Population Pyknosed Nuclei (%)” value [2] was 36.52% and 20.17% and the “Population Tubulin-Different-Phenotype (%)” value [2] was 58.62% and 66.88%. The “Total Cell Count” value [2] was 178 and 233, the “Population Apoptotic (%)” value [3] was 0% and 16.67% and the “Population Fragmented Nuclei (%)” value [3] was 10.95% and 4.57%. The “Population Healthy Nuclei (%)” value [3] was 74.29% and 80.2%, the “Population Hoechst High Intensity Objects (%)” value [3] was 0% and the “Population Membrane Permeable-Phenotype (%)” value [3] was 5.77% and 1.9%. The “Population Mitochondria Different-Phenotype (%)” value [3] was 7.05% and 6.33%, the “Population Mitotic Cells (%)” value [3] was 100% and 83.33% and the “Population Normal (%)” value [3] was 100%. For the same compound, the “Population Pyknosed Nuclei (%)” value [3] was 14.76% and 15.23%, the “Population Tubulin-Different-Phenotype (%)” value [3] was 15.38% and 12.66% and the “Total Cell Count” value [3] was 210 and 197. For the same compound, the “Population Fragmented Nuclei (%)” value [4] was 20.69% and 12.5%, the “Population Healthy Nuclei (%)” value [4] was 59.48% and 79.49% and the “Population Hoechst High Intensity Objects (%)” value [4] was 0%. The “Population Membrane Permeable-Phenotype (%)” value [4] was 4.35% and 4.03%, the “Population Mitochondria Different-Phenotype (%)” value [4] was 25.36% and 23.39% and the “Population Mitotic Cells (%)” value [4] was 95.65% and 76%. For the same compound, the “Population Normal (%)” value [4] was 100%, the “Population Pyknosed Nuclei (%)” value [4] was 19.83% and 8.01% and the “Population Tubulin-Different-Phenotype (%)” value [4] was 65.22% and 70.16%. The “Total Cell Count” value [4] was 232 and 312, the “Population Apoptotic (%)” value [5] was 14.29% and 18.75% and the “Population Fragmented Nuclei (%)” value [5] was 14.46% and 12.14%. The “Population Healthy Nuclei (%)” value [5] was 77.11% and 80.1%, the “Population Hoechst High Intensity Objects (%)” value [5] was 0% and the “Population Membrane Permeable-Phenotype (%)” value [5] was 1.04% and 1.21%. For the same compound, the “Population Mitochondria Different-Phenotype (%)” value [5] was 11.98% and 4.85%, the “Population Mitotic Cells (%)” value [5] was 85.71% and 81.25% and the “Population Normal (%)” value [5] was 100%. The “Population Pyknosed Nuclei (%)” value [5] was 8.43% and 7.77%, the “Population Tubulin-Different-Phenotype (%)” value [5] was 8.33% and 15.76% and the “Total Cell Count” value [5] was 249 and 206. The “Population Apoptotic (%)” value [6] was 14.29% and 28.57%, the “Population Fragmented Nuclei (%)” value [6] was 17.05% and 16.67% and the “Population Healthy Nuclei (%)” value [6] was 78.98% and 81.45%. For the same compound, the “Population Hoechst High Intensity Objects (%)” value [6] was 0%, the “Population Membrane Permeable-Phenotype (%)” value [6] was 4.68% and 4.95% and the “Population Mitochondria Different-Phenotype (%)” value [6] was 11.15% and 6.93%. For the same compound, the “Population Mitotic Cells (%)” value [6] was 85.71% and 71.43%, the “Population Normal (%)” value [6] was 100% and the “Population Pyknosed Nuclei (%)” value [6] was 3.98% and 1.88%. For the same compound, the “Population Tubulin-Different-Phenotype (%)” value [6] was 51.8% and 63.04% and the “Total Cell Count” value [6] was 352 and 372.
